Measurements from ChEMBL document CHEMBL1132547, “Molecular recognition of modified adenine nucleotides by the P2Y(1)-receptor. 1. A synthetic, biochemical, and NMR approach” (J Med Chem, 1999).

Columns and labels:
[1] = target: P2Y purinoceptor 1 (Meleagris gallopavo, UniProt P49652); assay: Compounds was tested for its ability to stimulate phospholipase C activity at the P2Y purinoceptor 1 in turkey erythrocyte membranes.; format: cell membranes
Outline: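 Turkey erythrocytes labeled 18–24 h at 37 °C with 2-[3H]myo-inositol in inositol-free DMEM; membranes from hypotonic lysis; PLC assay at pH 7.0 with […] and varying nucleotide concentrations, 5 min at 30 °C; total [3H]inositol phosphates by ion-exchange chromatography; EC50 from four-parameter logistic fit, ≥3 experiments on different membrane preparations, duplicate assays.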

[2] = species: Rattus norvegicus; assay: Amplitude of the [Ca++]i Transient evoked by 10 uM ATP, AMP and the compound in NG108-15 Neuroblastoma x Glioma Hybrid cells; format: functional
Outline: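 NG108-15 cells (passage 24–40) grown on glass coverslips 3–7 days (20–80% confluency), loaded 30 min at 37 °C with 2 μM fura-2/AM in HEPES-buffered saline pH 7.4, superfused at 37 °C; 30-s agonist application at 10 μM; single-cell imaging, alternate 340/380 nm excitation, emission >510 nm; amplitude as Δ F340/F380 ratio, mean ± SEM over n single cells.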

[3] = species: Rattus norvegicus; assay: Amplitude of the [Ca++]i Transient evoked by 10 uM ATP, AMP and the compound in rat Astrocytes, expressed as (F340 nm/F380 nm); format: functional
Outline: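 Primary astrocyte-enriched cultures from newborn Wistar rat whole brain, used on days 6–11 in culture; fura-2/AM (2 μM, 30 min, 37 °C, HEPES-buffered saline pH 7.4) loading; superfusion at 37 °C, 30-s stimulation at 10 μM; single-cell 340/380 nm ratio imaging; maximal Δ F340/F380, mean ± SEM, n = single cells.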

Chain of P2Y purinoceptor 1 (P49652 whole entry): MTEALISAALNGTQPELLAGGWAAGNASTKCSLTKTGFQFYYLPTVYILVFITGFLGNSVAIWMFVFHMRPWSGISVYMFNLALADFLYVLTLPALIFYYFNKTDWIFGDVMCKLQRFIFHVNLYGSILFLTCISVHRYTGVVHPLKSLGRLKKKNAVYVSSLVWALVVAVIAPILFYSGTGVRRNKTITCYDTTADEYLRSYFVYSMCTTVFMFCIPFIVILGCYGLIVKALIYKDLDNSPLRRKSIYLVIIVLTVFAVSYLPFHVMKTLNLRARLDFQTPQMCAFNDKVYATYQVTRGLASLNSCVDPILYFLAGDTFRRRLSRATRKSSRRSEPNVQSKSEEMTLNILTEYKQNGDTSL

EC50 [1]	Compound	Activity [2]	Activity [3]
51000 nM	CCCCNc1nc2c(N)ncnc2n1[C@@H]1O[C@H](COP(=O)(O)OP(=O)(O)OP(=O)(O)O)[C@@H](O)[C@H]1O	–	–
10000 nM	CCCCSc1nc2c(N)ncnc2n1[C@@H]1O[C@H](COP(=O)(O)OP(=O)(O)OP(=O)(O)O)[C@@H](O)[C@H]1O	–	–
88 nM	CCCCOc1nc(N)c2ncn([C@@H]3O[C@H](COP(=O)([O-])OP(=O)([O-])OP(=O)([O-])[O-])[C@@H](O)[C@H]3O)c2n1.[Na+].[Na+].[Na+].[Na+]	0.06	0.63
5710 nM	CCCCOc1nc2c(N)ncnc2n1[C@@H]1O[C@H](COP(=O)(O)OP(=O)(O)OP(=O)(O)O)[C@@H](O)[C@H]1O	–	–
18 nM	CCCCSc1nc(N)c2ncn([C@@H]3O[C@H](COP(=O)([O-])OP(=O)([O-])OP(=O)([O-])[O-])[C@@H](O)[C@H]3O)c2n1.[Na+].[Na+].[Na+].[Na+]	0.23	0.9
39 nM	CCCCNc1nc(N)c2ncn([C@@H]3O[C@H](COP(=O)([O-])OP(=O)([O-])OP(=O)([O-])[O-])[C@@H](O)[C@H]3O)c2n1.[Na+].[Na+].[Na+].[Na+]	0.05	0.89
–	CCCCSc1nc(N)c2ncn(C3O[C@H](COP(=O)([O-])[O-])[C@@H](O)[C@H]3O)c2n1.[Na+].[Na+] (stereo partly drawn)	–	0.28
